One block for each molecule: values may come before it.
What was measured:
human renalase = human renalase (Homo sapiens, UniProt Q5VYX0); format: biochemical, H. sapiens; conditions: for inhibition of 6DHNAD oxidation (reductive half reaction): 173 µM 6DHNAD, anaerobic
renalase = assay: HPLC substrate analysis of reduced NR and NMN isomers with renalase; format: biochemical; conditions: ~12.5 µM renalase, 10 min, HPLC of borohydride-reduced mixtures, pH 7.5
How it was run: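 Each mixture was split: one half received renalase, the other served as the no-enzyme and stability control. After 10 min, enzyme was removed by 10 kDa ultrafiltration. Filtrates ran on isocratic C18 HPLC (same buffer) with detection at 260/370 nm, corrected for dilution.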

HsRen (human renalase) = conditions: cited from earlier work; for binding constants of the products: earlier work, no reference given
[1] = tested on: E.coli malate dehydrogenase; conditions: competitive; cited from earlier work
[2] = biological target: specific enzymes that have β-NADH as substrate; conditions: competitive; cited from earlier work
[3] = biological target: HsRen (renalase from H. sapiens) (Homo sapiens, UniProt Q5VYX0); assay: Reductive half-reaction of HsRen; format: biochemical; conditions: anaerobic, 25 °C; for increase in kred/Kd on addition of ADP: ADP 4–5 mM
How it was run: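 Anaerobic stopped-flow was run at 25 °C in 20 mM HEPES, pH 7.5, with glucose/glucose oxidase O2 scavenging. HsRen was 6–11 µM post-mix, and flavin reduction was read at 458 nm. DHNR runs included 2 mM octyl-β-glucoside.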

HsRen (renalase from H. sapiens), sequence (Q5VYX0 18-342): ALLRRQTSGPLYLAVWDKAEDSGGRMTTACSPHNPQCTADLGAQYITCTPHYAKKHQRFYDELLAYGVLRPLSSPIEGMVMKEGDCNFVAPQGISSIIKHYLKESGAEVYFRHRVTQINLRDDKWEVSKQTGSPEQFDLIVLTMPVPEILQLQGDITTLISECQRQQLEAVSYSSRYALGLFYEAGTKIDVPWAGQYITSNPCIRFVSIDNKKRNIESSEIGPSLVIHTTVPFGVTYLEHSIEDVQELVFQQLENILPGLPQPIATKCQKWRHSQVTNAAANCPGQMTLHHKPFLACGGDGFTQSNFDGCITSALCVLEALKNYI
human renalase, sequence (Q5VYX0 18-342): as above

- inhibition of 6DHNAD oxidation (reductive half reaction) (human renalase; HsRen): inhibitory
SMILES: NC(=O)C1=CN([C@@H]2O[C@H](CO)[C@@H](O)[C@H]2O)C=CC1 [4DHNR, 4-dihydronicotinamide riboside]

SMILES: NC(=O)C1=CC=CN([C@@H]2O[C@H](CO)[C@@H](O)[C@H]2O)C1 [2DHNR]
- consumed by renalase (substrate) (renalase): consumed

SMILES: Nc1ncnc2c1ncn2[C@@H]1O[C@H](COP(=O)(O)OP(=O)(O)O)[C@@H](O)[C@H]1O [ADP, adenosine diphosphate]
- Kd (human renalase): 15 mM

- IC50 (human renalase): > 7.3 mM
- inhibition of 6DHNAD oxidation (reductive half reaction) (human renalase; HsRen): did not yield any substrate inhibition
SMILES: NC(=O)c1ccc[n+]([C@@H]2O[C@H](CO)[C@@H](O)[C@H]2O)c1 [NR^+, nicotinamide riboside]

SMILES: CNC(=O)c1cccnc1 [methyl nicotinamide]
- inhibition of 6DHNAD oxidation (reductive half reaction) (human renalase; HsRen): did not show measureable inhibition

SMILES: NC(=O)C1=CN([C@@H]2O[C@H](COP(=O)(O)OP(=O)(O)OC[C@H]3O[C@@H](n4cnc5c(N)ncnc54)[C@H](O)[C@@H]3O)[C@@H](O)[C@H]2O)CC=C1 [6DHNAD, 6-dihydronicotinamide adenine dinucleotide]
- Kd (HsRen (human renalase); read-out: measured dissociation constant for the substrate): 0.173 mM
- Ki [1]: 34 nM
- Ki values [2]: sub-micromolar range

- consumed by renalase (substrate) (renalase): consumed
SMILES: NC(=O)C1=CC=CN([C@@H]2O[C@H](COP(=O)(O)O)[C@@H](O)[C@H]2O)C1 [2DHNMN, 2-dihydronicotinamide mononucleotide]

SMILES: NC(=O)c1cccnc1 [nicotinamide]
- IC50 (human renalase): > 68 mM
- inhibition of 6DHNAD oxidation (reductive half reaction) (human renalase; HsRen): did not show measureable inhibition

SMILES: Nc1ncnc2c1ncn2[C@@H]1O[C@H](COP(=O)(O)O)[C@@H](O)[C@H]1O [AMP, adenosine monophosphate]
- inhibition of 6DHNAD oxidation (reductive half reaction) (human renalase; HsRen): did not show measureable inhibition

SMILES: NC(=O)c1ccc[n+]([C@@H]2O[C@H](COP(=O)([O-])O)[C@@H](O)[C@H]2O)c1 [NMN^+, nicotinamide mononucleotide]
- inhibition of 6DHNAD oxidation (reductive half reaction) (human renalase; HsRen): did not yield any substrate inhibition

- consumed by renalase (substrate) (renalase): consumed
- increase in kred/Kd on addition of ADP ([3]; pH 7.5): 7 fold
- increase in kred/Kd on addition of ADP ([3]; pH 7.5, listed as 6-dihydronicotinamide riboside): seven
SMILES: NC(=O)C1=CN([C@@H]2O[C@H](CO)[C@@H](O)[C@H]2O)CC=C1 [6DHNR, 6-dihydornicotinamide riboside]

- consumed by renalase (substrate) (renalase): consumed
- effect of AMP counterpart ligand on kred/Kd ([3]; pH 7.5): no measurable difference
SMILES: NC(=O)C1=CN(C2OC(COP(=O)(O)O)C(O)C2O)CC=C1 (centres unmarked) [6DHNMN, 6-dihyronicotinamide mononucleotide]

SMILES: NC(=O)c1ccc[n+]([C@@H]2O[C@H](COP(=O)([O-])OP(=O)(O)OC[C@H]3O[C@@H](n4cnc5c(N)ncnc54)[C@H](O)[C@@H]3O)[C@@H](O)[C@H]2O)c1 [β-NAD^+, oxidized nicotinamide adenine dinucleotide]
- binding constants of the products (HsRen (human renalase)): low millimolar

SMILES: NC(=O)c1ccc[n+]([C@@H]2O[C@H](COP(=O)([O-])OP(=O)(O)OC[C@H]3O[C@@H](n4cnc5c(N)ncnc54)[C@H](OP(=O)(O)O)[C@@H]3O)[C@@H](O)[C@H]2O)c1 [β-NADP^+, oxidized nicotinamide adenine dinucleotide phosphate]
- binding constants of the products (HsRen (human renalase)): low millimolar

- difference in the Kd for 4DHNMN compared to 4DHNR (human renalase; HsRen): six-fold
- inhibition of 6DHNAD oxidation (reductive half reaction) (human renalase; HsRen): inhibitory
SMILES: NC(=O)C1=CN([C@@H]2O[C@H](COP(=O)(O)O)[C@@H](O)[C@H]2O)C=CC1 [4DHNMN, 4-dihydronicotinamide mononucleotide]

— article PMC5522708 (Archives of biochemistry and biophysics, 2016)
